Consider five molecules from publication PMC6120731 (ACS Omega, 2018).

Series [1] has as its target T1, human recombinant GIVA cPLA2 (Homo sapiens, UniProt P47712).
T1 sequence (P47712 1-749): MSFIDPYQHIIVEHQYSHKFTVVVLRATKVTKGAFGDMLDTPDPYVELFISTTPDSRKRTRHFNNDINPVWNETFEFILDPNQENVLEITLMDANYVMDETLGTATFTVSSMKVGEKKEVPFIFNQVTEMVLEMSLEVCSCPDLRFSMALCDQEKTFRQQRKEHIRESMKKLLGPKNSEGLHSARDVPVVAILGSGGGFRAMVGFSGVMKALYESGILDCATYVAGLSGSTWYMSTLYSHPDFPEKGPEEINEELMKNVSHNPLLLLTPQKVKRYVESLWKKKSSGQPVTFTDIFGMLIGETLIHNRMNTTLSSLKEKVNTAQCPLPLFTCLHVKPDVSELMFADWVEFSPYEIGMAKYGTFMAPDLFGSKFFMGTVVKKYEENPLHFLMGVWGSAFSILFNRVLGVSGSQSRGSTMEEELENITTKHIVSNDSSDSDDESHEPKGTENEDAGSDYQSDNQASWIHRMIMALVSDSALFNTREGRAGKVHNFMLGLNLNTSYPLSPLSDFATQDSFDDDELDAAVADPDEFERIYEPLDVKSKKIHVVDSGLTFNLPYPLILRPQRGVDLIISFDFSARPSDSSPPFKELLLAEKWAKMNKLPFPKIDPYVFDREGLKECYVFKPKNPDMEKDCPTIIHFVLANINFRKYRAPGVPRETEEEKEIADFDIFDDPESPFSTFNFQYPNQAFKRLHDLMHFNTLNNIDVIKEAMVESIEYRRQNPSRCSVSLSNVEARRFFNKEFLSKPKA
The class given is biochemical.

The nature of series [2]: plasma stability study. The class given is in vitro ADME. As to conditions: 37 °C, 1 mg/mL. The method, boiled down: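 Test compound added to preheated human plasma (37 °C) at a final 1 mg/mL. Aliquots taken at 0, 15, 30 and 60 min, quenched with acetonitrile, vortexed and centrifuged 5 min. Supernatants analysed by LC-HRMS/MS (negative ESI, C18 column, acetonitrile/isopropanol–water gradient with 0.01% formic acid). Each sample run in triplicate. Percent remaining relative to initial concentration plotted against time.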

For the molecule “5-((6-(4-Butoxyphenyl)-2-fluorohexanoyl)oxy)pentanoic Acid [Compound 27a]”, the “inhibition of GIVA cPLA2 (in words)” value in series [1] is “abolished the inhibitory potency”. Further, the “percent parent compound remaining after 1 h” value in series [2] (human plasma, 1 h) was ~100%.

For the molecule “5-((6-(4-Butoxyphenyl)hexanoyl)oxy)pentanoic Acid [Compound 27b]”, the “inhibition of GIVA cPLA2 (in words)” value in series [1] is on record as “no inhibition”. With `CCCCOc1ccc(CCCCC(=O)C(=O)OCCCCC(=O)O)cc1` [Compound 25a, 5-((6-(4-Butoxyphenyl)-2-oxohexanoyl)oxy)pentanoic Acid], the “times less potent than 25b against GIVA cPLA2” value in series [1] amounted to 3 times. In addition, in series [2], the “parent compound in human plasma after 30 min” value was “not detectable”.

`CCCCCCOc1ccc(CCCCC(=O)C(=O)OCCCCC(=O)O)cc1` [Compound 25b, 5-((6-(4-(Hexyloxy)phenyl)-2-oxohexanoyl)oxy)pentanoic Acid]: in series [1], the “selectivity for GIVA cPLA2 over GVIA iPLA2” value was “at least 500 fold” and the “times more potent than 6 against GIVA cPLA2” value is 4 times. Moreover, the “parent compound in human plasma after 30 min” value in series [2] is listed as “not detectable”.

As for `CCCCOc1ccc(CCCCC(=O)C(=O)O)cc1` [Compound 29, 6-(4-Butoxyphenyl)-2-oxohexanoic Acid], the “inhibition of GIVA cPLA2 (in words)” value in series [1] is “very weak inhibition”.
